Measurements reported in ChEMBL document CHEMBL1255453, “Affinity of ceftaroline and other beta-lactams for penicillin-binding proteins from Staphylococcus aureus and Streptococcus pneumoniae” (Antimicrob Agents Chemother, 2010).
Converted amounts (≈) assume the structure as drawn.

Experiments:
Staphylococcus aureus [1] = assay: Antibacterial activity against methicillin-, vancomycin-resistant, beta-lactamase-positive Staphylococcus aureus 510 by macrodilution method; assay type: functional
How it was run: (§1)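 CLSI broth macrodilution MICs. The S. aureus set is 5 MRSA strains (hVISA, VISA, VRSA) plus 1 MSSA. The S. pneumoniae set is 7 clonally unrelated clinical isolates, categorised by penicillin G against 2006 CLSI M100-S17 criteria (resistant ≥2 μg/ml, susceptible ≤0.06 μg/ml).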

Streptococcus pneumoniae [2] = assay: Antibacterial activity against penicillin-resistant Streptococcus pneumoniae 2688 by macrodilution method; assay type: functional; how it was run: as §1
[3] = Binding affinity to methicillin-, vancomycin-susceptible Staphylococcus aureus ATCC 29213 PBP3 by competitive binding assay
How it was run: (§2)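 MSSA grown in brain heart infusion broth and harvested at OD600 0.3–0.4. Lysed with lysozyme, lysostaphin, DNase I, freeze-thaw and sonication; membranes collected at 100,000 × g. Membranes (100 μg protein) incubated with β-lactam 10 min at 37°C, then Bocillin FL 40 μg/ml, 15 min at 37°C. SDS-PAGE, fluorescence at 520 nm. IC50 is 50% inhibition of Bocillin FL binding; 3 membrane isolations.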

Streptococcus pneumoniae [4] = assay: Antibacterial activity against penicillin-resistant Streptococcus pneumoniae 1394 by macrodilution method; assay type: functional; how it was run: as §1
[5] = Binding affinity to methicillin-, vancomycin-resistant, beta-lactamase-positive Staphylococcus aureus 510 PBP4 by competitive binding assay
Streptococcus pneumoniae [6] = assay: Antibacterial activity against penicillin-resistant Streptococcus pneumoniae 3413 by macrodilution method; assay type: functional; how it was run: as §1
[7] = Binding affinity to methicillin-, linezolid-resistant, vancomycin-intermediate, beta-lactamase-positive Staphylococcus aureus 2149A PBP2 by competitive binding assay
[8] = Binding affinity to methicillin-resistant, vancomycin-intermediate, beta-lactamase-positive Staphylococcus aureus 1287 PBP2 by competitive binding assay
[9] = Binding affinity to methicillin-, vancomycin-resistant, beta-lactamase-positive Staphylococcus aureus 510 PBP2 by competitive binding assay
Staphylococcus aureus [10] = assay: Antibacterial activity against methicillin-, daptomycin-resistant, vancomycin-intermediate, beta-lactamase-positive Staphylococcus aureus 25 by macrodilution method; assay type: functional; how it was run: as §1
[11] = Binding affinity to methicillin-resistant, heteroresistant vancomycin-intermediate, beta-lactamase-negative Staphylococcus aureus 873 PBP2 by competitive binding assay
MecA [12] = target: T1, MecA (Staphylococcus aureus, UniProt Q7DHH4); assay: Binding affinity to against methicillin-, daptomycin-resistant, vancomycin-intermediate, beta-lactamase-positive Staphylococcus aureus 25 PBP2a by competitive binding assay
T1 sequence (Q7DHH4 whole entry): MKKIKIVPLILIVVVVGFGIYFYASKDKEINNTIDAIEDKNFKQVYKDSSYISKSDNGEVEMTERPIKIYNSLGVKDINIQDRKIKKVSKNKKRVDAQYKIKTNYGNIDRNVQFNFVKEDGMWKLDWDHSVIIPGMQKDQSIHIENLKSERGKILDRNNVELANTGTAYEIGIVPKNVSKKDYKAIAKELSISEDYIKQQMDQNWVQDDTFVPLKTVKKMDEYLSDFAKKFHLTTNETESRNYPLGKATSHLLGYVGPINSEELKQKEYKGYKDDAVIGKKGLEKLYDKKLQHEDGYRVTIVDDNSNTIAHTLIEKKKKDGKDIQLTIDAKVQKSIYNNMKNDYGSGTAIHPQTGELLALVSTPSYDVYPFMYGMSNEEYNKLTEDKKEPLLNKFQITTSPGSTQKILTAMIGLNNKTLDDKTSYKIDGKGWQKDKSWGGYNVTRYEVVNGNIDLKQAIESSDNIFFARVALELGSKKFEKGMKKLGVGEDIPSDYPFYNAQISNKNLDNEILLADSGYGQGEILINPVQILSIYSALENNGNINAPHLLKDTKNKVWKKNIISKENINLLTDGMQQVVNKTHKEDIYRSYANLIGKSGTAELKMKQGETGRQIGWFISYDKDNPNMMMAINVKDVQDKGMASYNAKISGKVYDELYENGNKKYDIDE
How it was run: (§3)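 MRSA strain harvested in stationary phase (OD600 >2.00). Membranes prepared by enzymatic lysis, freeze-thaw, sonication and ultracentrifugation, then preincubated with clavulanic acid 1 mg/ml. β-Lactam competition 10 min at 37°C, then Bocillin FL 40 μg/ml, 15 min at 37°C. SDS-PAGE, 520 nm imaging; IC50 = 50% inhibition of Bocillin FL labeling; 3 membrane isolations.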

[13] = Binding affinity to against methicillin-, daptomycin-resistant, vancomycin-intermediate, beta-lactamase-positive Staphylococcus aureus 25 PBP2 by competitive binding assay; how it was run: as §3
MecA [14] = target: T1, MecA; assay: Binding affinity to methicillin-resistant, heteroresistant vancomycin-intermediate, beta-lactamase-negative Staphylococcus aureus 873 PBP2a by competitive binding assay
How it was run: (§4)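 MRSA grown in brain heart infusion and harvested in exponential phase (OD600 0.3–0.4). Membranes prepared by lysozyme/lysostaphin/DNase, freeze-thaw and sonication, then ultracentrifugation. Membranes preincubated with clavulanic acid 1 mg/ml to saturate PBPs other than PBP2a. Then β-lactam 10 min at 37°C and Bocillin FL 40 μg/ml, 15 min at 37°C. SDS-PAGE fluorescence; IC50 = 50% inhibition of Bocillin FL binding; 3 isolations.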

[15] = Binding affinity to methicillin-, vancomycin-susceptible Staphylococcus aureus ATCC 29213 PBP4 by competitive binding assay
How it was run: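 S. aureus grown in brain heart infusion broth and harvested at OD600 0.3 to 0.4. Membranes were prepared by lysozyme/lysostaphin/DNase I treatment, freeze-thaw, sonication and ultracentrifugation. Membranes (100 μg total protein) were preincubated with β-lactam for 10 min at 37°C, then labeled with 40 μg/ml Bocillin FL for 15 min at 37°C. SDS-PAGE with fluorescence imaging at 520 nm. IC50 is 50% inhibition of Bocillin FL binding; 3 membrane isolations.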

[16] = Binding affinity to methicillin-resistant, heteroresistant vancomycin-intermediate, beta-lactamase-negative Staphylococcus aureus 873 PBP3 by competitive binding assay
Streptococcus pneumoniae [17] = assay: Antibacterial activity against penicillin-resistant Streptococcus pneumoniae 2527 by macrodilution method; assay type: functional; how it was run: as §1
[18] = Binding affinity to methicillin-resistant, vancomycin-intermediate, beta-lactamase-positive Staphylococcus aureus 1287 PBP1 by competitive binding assay
MecA [19] = target: T1, MecA; assay: Binding affinity to methicillin-resistant, vancomycin-intermediate, beta-lactamase-positive Staphylococcus aureus 1287 PBP2a by competitive binding assay; how it was run: as §4
[20] = Binding affinity to methicillin-, vancomycin-susceptible Staphylococcus aureus ATCC 29213 PBP1 by competitive binding assay; how it was run: as §2
Staphylococcus aureus [21] = assay: Antibacterial activity against methicillin-, linezolid-resistant, vancomycin-intermediate, beta-lactamase-positive Staphylococcus aureus 2149A by macrodilution method; assay type: functional; how it was run: as §1
MecA [22] = target: T1, MecA; assay: Binding affinity to methicillin-, linezolid-resistant, vancomycin-intermediate, beta-lactamase-positive Staphylococcus aureus 2149A PBP2a by competitive binding assay; how it was run: as §4
Streptococcus pneumoniae [23] = assay: Antibacterial activity against penicillin-resistant Streptococcus pneumoniae 24 by macrodilution method; assay type: functional; how it was run: as §1
[24] = Binding affinity to methicillin-, vancomycin-resistant, beta-lactamase-positive Staphylococcus aureus 510 PBP1 by competitive binding assay

Structure (SMILES) | MIC (Staphylococcus aureus [1]) [µg/mL] | MIC (Streptococcus pneumoniae [2]) [µg/mL] | IC50 [3] [µg/mL] | MIC (Streptococcus pneumoniae [4]) [µg/mL] | IC50 [5] [µg/mL] | MIC (Streptococcus pneumoniae [6]) [µg/mL] | IC50 [7] [µg/mL] | IC50 [8] [µg/mL] | IC50 [9] [µg/mL] | MIC (Staphylococcus aureus [10]) [µg/mL] | IC50 [11] [µg/mL] | IC50 (MecA [12]) [nM] | IC50 [13] [µg/mL] | IC50 (MecA [14]) [µM] | IC50 [15] [µg/mL] | IC50 [16] [µg/mL] | MIC (Streptococcus pneumoniae [17]) [µg/mL] | IC50 [18] [µg/mL] | IC50 (MecA [19]) [µM] | IC50 [20] [µg/mL] | further results
CO/N=C(\C(=O)N[C@@H]1C(=O)N2C(C(=O)O)=C(COC(C)=O)CS[C@H]12)c1csc(N)n1 [CEFOTAXIME] | > 64 | 16 (≈ 35.1 µM) | 1 (≈ 2.2 µM) | 4 (≈ 8.78 µM) | > 128 | 2 (≈ 4.39 µM) | 1 (≈ 2.2 µM) | 1 (≈ 2.2 µM) | 0.25 (≈ 0.549 µM) | > 64 | 0.5 (≈ 1.1 µM) | 1100 | 2 (≈ 4.39 µM) | > 281 | > 8 | 0.25 (≈ 0.549 µM) | 0.015 (≈ 0.0329 µM) | 1 (≈ 2.2 µM) | 4.39 | 0.25 (≈ 0.549 µM) | MIC (Staphylococcus aureus [21]): 32 µg/mL (≈ 70.3 µM); IC50 (MecA [22]): > 281 µM; MIC (Streptococcus pneumoniae [23]): 1 µg/mL (≈ 2.2 µM); IC50 [24]: 0.5 µg/mL (≈ 1.1 µM)
CO/N=C(\C(=O)N[C@@H]1C(=O)N2C(C(=O)O)=C(CSc3nc(=O)c(O)nn3C)CS[C@H]12)c1csc(N)n1 [CEFTRIAXONE] | > 64 | 8 (≈ 14.4 µM) | 1 (≈ 1.8 µM) | 2 (≈ 3.61 µM) | > 128 | 2 (≈ 3.61 µM) | 1 (≈ 1.8 µM) | 1 (≈ 1.8 µM) | 0.25 (≈ 0.451 µM) | > 64 | 0.5 (≈ 0.902 µM) | 451 | 2 (≈ 3.61 µM) | > 231 | > 8 | 0.25 (≈ 0.451 µM) | 0.03 (≈ 0.0541 µM) | 1 (≈ 1.8 µM) | 3.61 | 0.25 (≈ 0.451 µM) | MIC (Staphylococcus aureus [21]): 64 µg/mL (≈ 115 µM); IC50 (MecA [22]): 3.61 µM; MIC (Streptococcus pneumoniae [23]): 2 µg/mL (≈ 3.61 µM); IC50 [24]: 0.5 µg/mL (≈ 0.902 µM)
CC1(C)S[C@@H]2[C@H](NC(=O)Cc3ccccc3)C(=O)N2[C@H]1C(=O)O [PENICILLIN G] | 32 (≈ 95.7 µM) | 8 (≈ 23.9 µM) | 1 (≈ 2.99 µM) | 4 (≈ 12 µM) | 64 (≈ 191 µM) | 4 (≈ 12 µM) | > 128 | 4 (≈ 12 µM) | 64 (≈ 191 µM) | 64 (≈ 191 µM) | 0.5 (≈ 1.5 µM) | 12000 | 1 (≈ 2.99 µM) | 191 | > 8 | 0.03 (≈ 0.0897 µM) | 2 (≈ 5.98 µM) | 4 (≈ 12 µM) | 12 | 4 (≈ 12 µM) | MIC (Staphylococcus aureus [21]): 64 µg/mL (≈ 191 µM); IC50 (MecA [22]): 5.98 µM; MIC (Streptococcus pneumoniae [23]): 4 µg/mL (≈ 12 µM); IC50 [24]: 128 µg/mL (≈ 383 µM)
